# Shown are actives, neighbours in structure and some others; about 3.7% of the full set was active somewhere.
# hERG protect: hERG (human) protection from proarrhythmic block. Q12809. CHO-hERG, FluxOR thallium flux, dofetilide IC70 present. activation (rescue from dofetilide block), less the hit threshold, % at 10 µM. 310,000 compounds, 0.51% hits. AID 1511;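 active means activation above the mean of controls blocked by dofetilide plus 5 SD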;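 further: thallium influx through hERG after potassium depolarization seen as dye fluorescence rise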
# KCNK3 inh: human KCNK3 channel inhibition, primary screen | 340,000 compounds, 0.84% hits | O14649 | B-score at 10 µM | CHO-KCNK3 thallium flux, FluxOR fluorescence; active compounds read low;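 active means B-score under library mean minus 4 SD, starting fluorescence ratio at most library mean plus 5 SD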;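 further: more negative B-score means stronger inhibition of thallium flux through KCNK3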
# Target sequence (O14649 whole entry, looked up): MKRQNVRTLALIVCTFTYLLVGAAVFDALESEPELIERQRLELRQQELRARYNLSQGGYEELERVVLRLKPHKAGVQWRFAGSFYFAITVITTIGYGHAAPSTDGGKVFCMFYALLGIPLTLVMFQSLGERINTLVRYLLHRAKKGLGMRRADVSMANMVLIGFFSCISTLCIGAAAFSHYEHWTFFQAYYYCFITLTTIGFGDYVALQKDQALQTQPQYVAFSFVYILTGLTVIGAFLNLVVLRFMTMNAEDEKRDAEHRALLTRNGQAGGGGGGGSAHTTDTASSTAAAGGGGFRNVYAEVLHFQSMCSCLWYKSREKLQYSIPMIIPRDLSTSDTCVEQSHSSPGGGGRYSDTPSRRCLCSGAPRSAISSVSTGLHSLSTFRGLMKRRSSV
# Kir21 inh: inhibitors of mouse Kir2.1 inward-rectifier potassium channel. P35561. HEK293-Kir2.1, FluxOR thallium flux fluorescence; active compounds read low. B-score at 10 µM. 310,000 compounds, 0.85% hits. AID 1672;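 active means fluorescence ratio B-score at or below minus 3 SD of library scores, with starting-brightness B-score within 2 SD, cut at about -4.2 in these data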;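 further: channel flux triggered by added potassium and thallium sulfate stimulus; B-score of peak minus minimum fluorescence over baseline after thallium stimulus; more negative B-score means stronger Kir2.1 block with less thallium influx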
# KCNQ1 inh: inhibitors of human KCNQ1 potassium channel. CHO-K1 KCNQ1, FluxOR thallium flux fluorescence; active compounds read high. B-score at 10 µM. 310,000 compounds, 1.3% hits. AID 2642;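 active means compounds whose thallium flux B-score, printed positive for inhibition, exceeds three library SD while starting fluorescence stays within three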;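 further: channel opened by potassium depolarization with thallium stimulus after 20 min compound exposure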
# KCNK9 block: blocks the human KCNK9 two-pore domain potassium channel; HEK293 KCNK9, FluxOR thallium flux fluorescence; active compounds read low; B-score at 10 µM; 310,000 compounds, 1.2% hits; AID 488922;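 active means ratio B-score over 3 SD below the library mean, with starting fluorescence within 5 SD of its mean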;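 further: negative B-score means less thallium flux so channel inhibition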
# KCNQ1 act: human KCNQ1 channel potentiation or activation | AID 2648 | B-score at 10 µM | 310,000 compounds, 0.35% hits | CHO-K1 KCNQ1, thallium flux FluxOR fluorescence; active compounds read high;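 active means fluorescence ratio B-score, a plate-corrected score, at least three library SD, with initial intensity B-score within 5 SD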
#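 assay system = KCNQ1-transfected CHO-K1 cells | medium = assay buffer with matched DMSO | probe or stimulus = depolarizing K+/Tl+ stimulus, K2SO4 and Tl2SO4 each 12.5 mM in 5x stock | dosing = single dose | incubation = dye 90 min, compound 20 min, room temperature | detection = kinetic FluxOR fluorescence, 10 s baseline plus 110 s post-stimulus | evaluation = ratio B score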
# KCNK3 inh conf: human KCNK3 channel inhibition, confirmation assay; ratio percent of control, % at 10 µM; 2,400 compounds, 99% hits; shares compounds with KCNK3 inh; CHO-KCNK3 thallium flux, FluxOR fluorescence; 0% buffer, 100% carvedilol maximal block;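 active means ratio percent of control, averaged over triplicates, above buffer control mean plus 5 SD, cut at about 64% in these data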;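 further: ratio is the fluorescence rise from min to max over baseline after thallium stimulus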
# KCNK3 uninduced: activity in cells without induced KCNK3 expression | thallium flux ratio (lower = more inhibition) at 10 µM | shares compounds with KCNK3 inh | 2,400 compounds, 40% hits | non-induced KCNK3 parental cells, FluxOR thallium flux; active compounds read low;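 active means thallium flux ratio, averaged over three wells, more than 5 SD below the buffer control mean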;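 further: host cells are CHO cells without KCNK3 induction; ratio is peak minus trough fluorescence over baseline then normalized to buffer controls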
# An asterisk follows results filed as active; i = inactive; . = no result shown.
SMILES,hERG protect,KCNK3 inh,Kir21 inh,KCNQ1 inh,KCNK9 block,KCNQ1 act,KCNK3 inh conf,KCNK3 uninduced
O=C(/C=C/c1ccc(N2CCCCC2)c([N+](=O)[O-])c1)c1ccc(O)cc1,-9,-11*,1.5,i,-7.8*,i,123*,i
CC(C)(C)NC(=O)c1cccc2c1OC(C)(C)C2,-9,i,-0.18,i,i,i,.,.
CC(=O)Oc1c(/C=C(\C#N)C(N)=O)[nH]c2ccccc12,-12,-9*,-5*,i,i,i,101*,0.14*
COc1cc(C(=O)NC(C)C2CC3CCC2C3)ccc1OC(F)F (configuration not stated),.,-12*,.,.,.,.,110*,0.12*
O=C(O)/C=C/c1cn(-c2ccccc2)nc1-c1cccc([N+](=O)[O-])c1,-5,i,0.84,i,i,i,.,.
COc1cc(C(=S)N2CCOCC2)ccc1OC(=O)c1ccccc1C,-6,-8.8*,1.2,i,i,i,90*,i
O=[N+]([O-])c1ccc(Nc2nccc(Cl)n2)cc1,0,i,1.5,i,i,i,.,.
CN1CCN(c2ccc(S(=O)(=O)N3CCCCC3)cc2NC(=O)CSCc2ccccc2)CC1,-2,i,0.91,i,i,i,.,.
Nc1ccc2ccccc2c1C(=O)c1ccccc1,.,i,.,.,.,.,.,.
CCOC(=O)c1c(O)c2cccc3c2n(c1=O)CC3,2,-9.1*,-0.22,i,i,i,100*,i
O=C(COc1c(Cl)cccc1Cl)Nc1ccccc1N1CCCC1,-10,-9.1*,0.12,i,i,i,121*,0.13*
O=C(NCCc1cn2ccccc2n1)c1ccccc1F,-3,i,0.06,i,i,i,.,.
O=C(Nc1ccc(S(=O)(=O)Nc2ncccn2)cc1)c1cccc(S(=O)(=O)N2CCCC2)c1,-10,i,1,i,i,i,.,.
COc1cc2c(cc1OC)C(c1ccccc1)N(C(=O)C(C)(C)C)CC2 (configuration not stated),-8,i,-0.27,i,i,i,.,.
COc1ccc([C@H]2[C@H](C(=O)OC(C)(C)C)N3N=Cc4ccccc4C3C23C(=O)c2ccccc2C3=O)cc1OC (some centres not stated),1,i,1,i,i,i,.,.
COc1ccccc1C(=O)Nc1cc(Cl)ccc1O,-5,i,0.24,i,i,i,.,.
COc1ccc(C(C)=O)cc1COc1ccc(F)cc1,-15,-9.2*,-2,i,i,i,115*,i
CC(C)NC(=O)c1ccc(COc2ccc(C(C)(C)C)cc2)o1,-4,i,1.1,i,i,i,.,.
COc1ccc(-c2nn(-c3ccccc3)cc2CNCCN2CCOC2=O)c(F)c1,-11,i,0.82,i,i,i,.,.
Cc1ccc(S(=O)(=O)Nc2ccccc2N=Cc2c(F)c(F)c(F)c(F)c2F)cc1,.,-12*,.,.,.,.,114*,0.15*
O=C(O)CN1C(=O)/C(=C\c2cc(Br)ccc2OCc2ccc(Cl)cc2)SC1=S,-1,i,0.28,i,i,i,.,.
CCOC(=O)c1ccccc1NC(=O)COC(=O)CC1CCCCC1,-6,-9.7*,-0.62,i,i,i,105*,0.15*
CCOC(=O)C1CCN(c2cc3c(cc2NC(=O)c2ccccc2)n(C)c(=O)n3C)CC1,-10,i,0.86,i,i,i,.,.
O=[N+]([O-])c1ccc(N2CCN(C(=S)NC3CCCCC3)CC2)cc1,-15,-8.8*,0.06,i,i,i,104*,i
Cc1nn(C(C)(C)C)c(OC(=O)c2cccs2)c1Sc1ccccc1,-8,-12*,-0.01,i,-8.1*,i,101*,i
SMILES,hERG protect,KCNK3 inh,Kir21 inh,KCNQ1 inh,KCNK9 block,KCNQ1 act,KCNK3 inh conf,KCNK3 uninduced
COc1ccccc1-c1ccc2nnc(SC)n2n1,-1,i,1.1,i,i,i,.,.
Cc1ccc(NC(=O)c2cccc3c2-c2ccccc2C3=O)cc1C,-11,-9.3*,-1.7,i,i,i,108*,i
COc1cccc(CN(C)Cc2cc(=O)oc3c(C)c(C)ccc23)c1,-10,-11*,1.3,i,i,i,125*,0.14*
Brc1cccc(CNCc2cccs2)c1,-5,i,-0.5,i,i,i,.,.
O=C(Nc1ccc([N+](=O)[O-])cn1)C1CC1,-5,i,0.89,i,i,i,.,.
CCCn1c(CNc2ccc(Br)cc2)nc2ccccc21,-15,-12*,0.09,i,i,i,124*,0.14*
CCN(CCCNC(=O)CNC(=O)c1nn(-c2ccc(OC)cc2)c(=O)c2ccccc12)c1cccc(C)c1,-7,-12*,-0.22,i,i,i,117*,i
Cc1c(C2C(C#N)=C(N)OC3=C2C(=O)CCC3)cnn1C (configuration not stated),-11,i,0.06,i,i,i,.,.
Cc1ccc(C)c(OCCNc2ncccc2[N+](=O)[O-])c1,-2,-12*,-0.79,i,i,i,102*,i
Cn1c(=O)c2sccc2n2c(CCCC(=O)N3CCCCC3)nnc12,-14,i,-0.97,i,i,i,.,.
CCCSc1nc(N2CCOCC2)c2c(c1C#N)CC(C)(C)SC2,-10,-9.5*,0.39,i,i,i,128*,0.12*
Cc1cc(C)c(C(=O)N2CCCC(N3CCN(c4cccc(C(F)(F)F)c4)CC3)C2)o1 (configuration not stated),-16,i,1.2,i,i,i,.,.
CCOC(=O)C(=N/O)/C(C)=N/NC(=O)C(=O)Nc1ccc(Cl)cc1,-31,-11*,-0.94,9*,i,i,120*,i
FC(F)(F)c1ccccc1NC(=S)Nc1cccc(Cl)c1,-10,-9.6*,-0.63,8*,i,i,93*,i
Oc1ccccc1C1Nc2cccc3cccc(c23)N1,-6,i,-0.67,i,i,i,.,.

# Bioassay records: PubChem, Johns Hopkins Ion Channel Center
